Results on 13 molecules are retold here after ChEMBL document CHEMBL1136720, “Orally active, antimalarial, anticancer, artemisinin-derived trioxane dimers with high stability and efficacy” (J Med Chem, 2003).

One experiment deals with Plasmodium falciparum. The experiment is described as follows: In vitro antimalarial activity against chloroquine-sensitive Plasmodium falciparum NF 54. The class given is functional, organism-based. In a few lines:
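In vitro test run in quadruplicate for each set, with the value taken from a fitted dose–response curve. Artemisinin was run as a concurrent control (n = 10).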

The subject of experiment [1] is Mus musculus. As to the kind of experiment: In vivo antimalarial activity in mice (Mus musculus) infected with Plasmodium berghei NY malaria parasite after intravenous administration for 4 days. The class given is functional. Conditions: 96 h. Summed up:
(§1)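 Mice infected with P. berghei NY were given drug intravenously or orally (per line) daily for 4 days, following a published protocol. The work was run as two separate groups of experiments, each with its own reference drugs.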

Experiment [2] concerns Mus musculus. The experiment is described as follows: In vivo antimalarial activity in mice (Mus musculus) infected with Plasmodium berghei NY malaria parasite after oral administration determined as parasite suppression at 10 mg/kg. The class given is functional. In a few lines: as §1
Experiment [3] relates to Mus musculus. As to the kind of experiment: In vivo antimalarial activity in mice (Mus musculus) infected with Plasmodium berghei NY malaria parasite after intravenous administration determined as parasite suppression at 10 mg/kg. In kind it is functional. Summed up:
as §1

The subject of experiment [4] is Mus musculus. The experiment is described as follows: In vivo antimalarial activity in mice (Mus musculus) infected with Plasmodium berghei NY malaria parasite after oral administration for 4 days. The class given is functional. The note with it: 96 h. Summed up:
as §1

Experiment [5] relates to Mus musculus. As to the kind of experiment: In vivo antimalarial activity in mice (Mus musculus) infected with Plasmodium berghei NY malaria parasite after intravenous administration for 4 days (Experiment 2). In kind it is functional. The note with it: 96 h. In a few lines: as §1
The subject of experiment [6] is Mus musculus. The experiment is described as follows: In vivo antimalarial activity in mice (Mus musculus) infected with Plasmodium berghei NY malaria parasite after intravenous administration determined as parasite suppression at 10 mg/kg (Experiment 1). In kind it is functional. Summed up: as §1
Experiment [7] has as its system Mus musculus. The experiment is described as follows: In vivo antimalarial activity in mice (Mus musculus) infected with Plasmodium berghei NY malaria parasite after intravenous administration for 4 days (Experiment 1). The class given is functional. The note with it: 96 h. Summed up: as §1
For experiment [8], the system named is Mus musculus. The experiment is described as follows: In vivo antimalarial activity in mice (Mus musculus) infected with Plasmodium berghei NY malaria parasite after intravenous administration determined as parasite suppression at 10 mg/kg (Experiment 2). In kind it is functional. Summed up: as §1
Experiment [9] has as its system Mus musculus. The experiment is described as follows: In vivo antimalarial activity in mice (Mus musculus) infected with Plasmodium berghei NY malaria parasite after oral administration determined as parasite suppression at 10 mg/kg (Experiment 2). In kind it is functional. Summed up:
(§2)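 P. berghei NY-infected mice dosed orally at 10 mg/kg body weight, following a previously published protocol. Read-out is % suppression of parasite growth. Two separate groups of experiments were run, each with its own concurrent reference drugs.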

Experiment [10] deals with Mus musculus. As to the kind of experiment: In vivo antimalarial activity in mice (Mus musculus) infected with Plasmodium berghei NY malaria parasite after oral administration determined as parasite suppression at 10 mg/kg (Experiment 1). In kind it is functional. Summed up:
as §2

Experiment [11] concerns Mus musculus. As to the kind of experiment: In vivo antimalarial activity in mice (Mus musculus) infected with Plasmodium berghei NY malaria parasite after oral administration for 4 days (Experiment 1). The class given is functional. Conditions: 96 h. Summed up:
(§3)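 P. berghei NY-infected mice given the compound orally once daily for 4 days, following a previously published protocol. Two separate groups of experiments were run, each with its own concurrent reference drugs.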

Experiment [12] has as its system Mus musculus. As to the kind of experiment: In vivo antimalarial activity in mice (Mus musculus) infected with Plasmodium berghei NY malaria parasite after oral administration for 4 days (Experiment 2). The class given is functional. The note with it: 96 h. In a few lines:
as §3

Regarding `C[C@@H]1CC[C@H]2[C@@H](C)C(=O)O[C@@H]3O[C@@]4(C)CC[C@@H]1[C@]32OO4` [ARTEMISININ], 9 nM corresponded to half-maximal inhibition with Plasmodium falciparum (IC50).
On the same count and under the same terms, to `C=C(CC1OC2O[C@]3(C)CCC4[C@H](C)CC[C@@H]([C@H]1C)C24OO3)CC1OC2O[C@]3(C)CC[C@H]4[C@H](C)CC[C@@H]([C@H]1C)C24OO3` (stereo partly specified) belongs 24 nM.
Take `C[C@@H]1CC[C@H]2[C@@H](C)C(CC(O)(COC(=O)CCC(=O)O)CC3OC4O[C@]5(C)CC[C@H]6[C@H](C)CC[C@@H]([C@H]3C)C46OO5)OC3O[C@]4(C)CCC1C32OO4` (stereo partly specified) [TERTIARY ALCOHOL PRIMARY SUCCINATEESTER]: in the experiment with Plasmodium falciparum, the IC50 – broadly, the concentration at which inhibition is half-maximal – is 3 nM. Also, the results for the ED50 in the experiment with Mus musculus [1] and with Mus musculus [4] were 2.4 mg/kg/day and 4.8 mg/kg/day, respectively. Further, the ED90 in the experiment on Mus musculus [1] came out at 11 mg/kg/day; in the experiment on Mus musculus [4] it was 34 mg/kg/day. The Parasite suppression with Mus musculus [2] is 55.4%; in the experiment with Mus musculus [3], 83.4%.
`C[C@@H]1CC[C@H]2[C@@H](C)C(CC(O)(CC3OC4O[C@]5(C)CC[C@H]6[C@H](C)CC[C@@H]([C@H]3C)C46OO5)c3ccc(C(=O)O)cc3)OC3O[C@]4(C)CCC1C32OO4` (stereo partly specified) gave an IC50 with Plasmodium falciparum of 2.1 nM.
Regarding `C[C@@H]1CC[C@H]2[C@@H](C)C(CC(=O)CC3OC4O[C@]5(C)CC[C@H]6[C@H](C)CC[C@@H]([C@H]3C)C46OO5)OC3O[C@]4(C)CCC1C32OO4` (stereo partly specified), half-maximal inhibition with Plasmodium falciparum (IC50) was put at 0.91 nM.
Take `C[C@@H]1CC[C@H]2[C@@H](C)C(CC(COC(=O)CCC(=O)O)CC3OC4O[C@]5(C)CC[C@H]6[C@H](C)CC[C@@H]([C@H]3C)C46OO5)OC3O[C@]4(C)CCC1C32OO4` (stereo partly specified): the IC50 in the experiment on Plasmodium falciparum amounted to 2 nM. The figures for the ED50 in the experiment with Mus musculus [1] and with Mus musculus [4] were 2.2 mg/kg/day and 9 mg/kg/day, respectively. Besides, the ED90 in the experiment with Mus musculus [1] was 6.3 mg/kg/day; with Mus musculus [4] it was 15 mg/kg/day. Further, the Parasite suppression came to 79.2% in the experiment with Mus musculus [2] and 81% in the experiment with Mus musculus [3].
In the experiment with Plasmodium falciparum, `C[C@@H]1CC[C@H]2[C@@H](C)C(CC3(CC4OC5O[C@]6(C)CC[C@H]7[C@H](C)CC[C@@H]([C@H]4C)C57OO6)CO3)OC3O[C@]4(C)CCC1C32OO4` (stereo partly specified) registered an IC50 of 2.8 nM.
As to `C[C@@H]1[C@H](OCc2ccc(C(=O)O)cc2)O[C@@H]2O[C@@]3(C)CC[C@@H]4[C@@H](C)CC[C@@H]1[C@]24OO3` (stereo in doubt) [ARTELINIC ACID], the ED50 (as a rule, the dose that gives a 50% effect, or the effect in half of the subjects) in the experiment on Mus musculus [5] is 5.6 mg/kg/day; with Mus musculus [7] it was 11 mg/kg/day. The ED90 in the experiment with Mus musculus [5] is 43 mg/kg/day; in the experiment with Mus musculus [7], 25 mg/kg/day. The Parasite suppression in the experiment on Mus musculus [6] was 54.7%; in the experiment on Mus musculus [8], 42.4%.
`C[C@@H]1CC[C@H]2[C@@H](C)C(CC(COC(=O)c3ccncc3)CC3OC4O[C@]5(C)CC[C@H]6[C@H](C)CC[C@@H]([C@H]3C)C46OO5)OC3O[C@]4(C)CCC1C32OO4` (stereo partly specified) had an IC50 with Plasmodium falciparum of 1.7 nM.
With `C[C@@H]1CC[C@H]2[C@@H](C)C(CC(O)(CC3OC4O[C@]5(C)CC[C@H]6[C@H](C)CC[C@@H]([C@H]3C)C46OO5)CS(=O)(=O)c3ccc(C(=O)O)cc3)OC3O[C@]4(C)CCC1C32OO4` (stereo partly specified), the IC50 with Plasmodium falciparum was determined as 2.4 nM. Also, the ED50 in the experiment on Mus musculus [1] came out at 2.7 mg/kg/day; in the experiment on Mus musculus [4], 7.5 mg/kg/day. The ED90 with Mus musculus [1] worked out at 10 mg/kg/day; in the experiment with Mus musculus [4] it was 35 mg/kg/day. Further, the values for the Parasite suppression in the experiment on Mus musculus [2] and in the experiment with Mus musculus [3] were 46.1% and 83.4%, respectively.
In the case of `C[C@H]1[C@H](OC(=O)CCC(=O)[O-])O[C@@H]2O[C@@]3(C)CC[C@H]4[C@H](C)CC[C@@H]1[C@@]24OO3.[Na+]` [SODIUM ARESUNATE], the Parasite suppression amounted to 50.9% in the experiment with Mus musculus [9] and 52.8% in the experiment on Mus musculus [10]. Moreover, the results for the ED50 in the experiment with Mus musculus [11] and in the experiment on Mus musculus [12] were 10 mg/kg/day and 5.5 mg/kg/day, respectively. Besides, the ED90 with Mus musculus [11] came to 39 mg/kg/day; with Mus musculus [12], 70 mg/kg/day.
In the experiment on Plasmodium falciparum, `C[C@H]1[C@@H](CC(O)(CO)C[C@H]2O[C@@H]3O[C@]4(C)CC[C@H]5[C@H](C)CC[C@@H]([C@H]2C)[C@@]35OO4)O[C@@H]2O[C@]3(C)CC[C@H]4[C@H](C)CC[C@@H]1[C@@]24OO3` (stereo partly specified) came in with an IC50 of 0.59 nM.
In the case of `C[C@@H]1CC[C@H]2[C@@H](C)C(CC(CO)CC3OC4O[C@]5(C)CC[C@H]6[C@H](C)CC[C@@H]([C@H]3C)C46OO5)OC3O[C@]4(C)CCC1C32OO4` (stereo partly specified), the IC50 in the experiment on Plasmodium falciparum was determined as 0.87 nM.
